Hits are enriched below; roughly 4.2% of the tested compounds scored in any of these assays.
SKKanGAS inh = SKKanGAS growth inhibition; S. pyogenes SKKanGAS, kanamycin growth, BacTiter-Glo, 6 h; inhibition, % at 7.5 µM; 300,000 compounds, 1.3% hits; AID 1662;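 active = mean replicate score, as percent of positive control median, at least 50; inconclusive = mean below 50 but one replicate at or above 50; inactive = mean and every replicate below 50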;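 note: strain carries kanamycin resistance gene driven by streptokinase promoter and grows in 40 µg/ml kanamycin; loss of luminescence reflects streptokinase promoter inhibition or plain growth inhibition; 0% = median of DMSO wells and 100% = positive control at its reference dose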
Cl transport mod = KCC2 (human) Cl- transport modulation; KCC2 cells, thallium flux FluoZin-2 fluorescence; B-score of Tl+ flux slope (higher = more flux/activation; lower = inhibition) at 10 µM; 190,000 compounds, 2.2% hits; Q9H2X9; AID 1456;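 active = thallium flux slope and its plate-corrected score both differing from the plate sample mean at a set confidence after two filtering rounds, in either direction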;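 note: slope of fluorescence scaled to starting intensity during 10 to 20 s after thallium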
Rad51 HR inh = blocks human Rad51 in homologous recombination. Q06609. 200,000 compounds, 0.085% hits. inhibition, % at 10 µM. hRad51 DNA strand exchange, fluorescence dequenching;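 active = inhibition above 40% at the single screening dose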;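 note: 0% = DMSO control wells and 100% = blanks with heterologous ssDNA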
Target sequence (Q06609 whole entry, looked up): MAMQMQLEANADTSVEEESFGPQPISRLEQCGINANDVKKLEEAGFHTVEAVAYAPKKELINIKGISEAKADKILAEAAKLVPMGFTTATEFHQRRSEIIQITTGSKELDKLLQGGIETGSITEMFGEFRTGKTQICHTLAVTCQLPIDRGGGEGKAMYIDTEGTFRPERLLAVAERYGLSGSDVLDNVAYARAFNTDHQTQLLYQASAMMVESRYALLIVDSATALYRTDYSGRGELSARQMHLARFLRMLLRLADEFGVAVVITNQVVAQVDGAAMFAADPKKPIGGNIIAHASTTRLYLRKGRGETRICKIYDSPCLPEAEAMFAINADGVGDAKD
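Material: Human Rad51 nucleoprotein filaments preassembled on unlabelled ssDNA | Also added: Labelled 47-mer dsDNA for strand exchange | Dosing: Single dose, 10 µM final compound | Schedule: 30-min compound preincubation and 15-min exchange, both room temperature | Technique: Fluorescence dequenching at 485/520 nm | Measure: Percent inhibition relative to plate controls and blanks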
Insulin prom up = MIN6 insulin promoter up-regulation; MIN6 insulin promoter-GFP reporter, high-content imaging; stronger effect = higher value; z-score at 5 µM; 190,000 compounds, 0.3% hits; AID 1625;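 active = z-score above 3 at 5 µM with at least 500 cells counted in the well; inconclusive = wells under 500 cells, flagged as cytotoxic or low count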
WT yeast gro inh = growth inhibition of WT yeast, mitochondrial fusion screen. mitochondrial fusion phenotypic screen, WT strain. inhibition, % at 10 µM. 190,000 compounds, 2.1% hits; in the data active = inhibition above about 58%; tested in S. cerevisiae
Autophagy mod = autophagy modulation, high-content screen; MEF GFP-LC3 puncta imaging; test concentration mostly 10 µM; calls only at 10 µM (by protocol); AID 463193; 190,000 compounds, 0.98% hits;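 active = percentage of spot-positive cells more than 3 SD above its plate mean, without a fluorescence outlier flag or 80% toxicity; inconclusive = no clear call, values can overlap the other calls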;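 note: spot-positive cell cutoff set from DMSO-treated cells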
KCC2 sec1 = KCC2 (human) modulation, secondary assay. HEK293-KCC2, thallium flux, FluoZin2 fluorescence; stronger effect = higher value. normalised thallium flux (F/F0 slope) at 10 µM. AID 1713. shares compounds with Cl transport mod. 3,700 compounds, 15% hits;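 active = thallium flux slope above the same plate's solvent-only control mean plus 3 SD; inconclusive = the two replicate wells disagree; inactive = no significant difference from solvent-only control wells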
KCC2 bumet counter = thallium flux despite bumetanide block in KCC2 cells, secondary assay 3. 3,700 compounds, 49% hits. normalized thallium flux at 10 µM. shares compounds with Cl transport mod. HEK293-KCC2 + bumetanide/ouabain, thallium flux FluoZin2; stronger effect = higher value. AID 1714;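 active = thallium entry rate above the same plate's blocked-transporter control wells by more than 3 SD; inconclusive = the two repeat wells disagree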;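 note: raw slope of fluorescence over initial fluorescence between 10 and 20 s after thallium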
KCC2 secondary2 = KCC2 (human) modulation, second secondary assay; shares compounds with Cl transport mod; HEK293-KCC2, thallium flux FluoZin2 fluorescence; actives lie on both sides; F/F0 rise rate, 10–20 s post-thallium; normalized thallium flux at 10 µM; 3,700 compounds, 23% hits; AID 1715;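 active = thallium flux slope more than 3 SD above or below the plate's solvent-only control mean, mostly below; inconclusive = the two repeat wells disagreed; inactive = no significant shift from solvent-only controls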;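 note: raw slope with 0.1% DMSO as baseline and bumetanide as block control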
HEK293 Tl flux = parental HEK flux effect, counter-screen; AID 1716; 3,700 compounds, 46% hits; shares compounds with Cl transport mod; HEK293 parental cells, thallium flux FluoZin2, ouabain; baseline-ratio fluorescence slope, 10–20 s after thallium; thallium flux rate (normalised fluorescence) at 10 µM;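 active = thallium flux rate significantly above the same plate's solvent-only control wells, beyond their mean plus 3 SD; inconclusive = the two replicate wells gave conflicting results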
KCC2 retest ouab = KCC2 (human) modulation, ouabain retest | shares compounds with Cl transport mod | HEK293-KCC2, thallium flux FluoZin2 fluorescence; bidirectional: low = inhibitor, high = activator | raw Tl+ flux slope (below DMSO = inhibition, above = activation) at 10 µM | 3,700 compounds, 48% hits;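 active = thallium flux slope beyond 3 SD from same-plate DMSO control mean in most replicates, usually higher, sometimes lower; inconclusive = repeat tests gave conflicting results; inactive = no significant difference from controls in most replicates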;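 note: slope of initial-normalized fluorescence between seconds 10 and 20 after thallium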
HEK293 Tl flux2 = counter-screen for KCC2 modulators: effect in parental HEK293 cells. thallium flux slope at 10 µM. shares compounds with Cl transport mod. thallium flux FluoZin-2 fluorescence slope. 3,700 compounds, 33% hits;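 active = thallium flux slope above the same plate's solvent-control mean plus 3 SD in both duplicate wells; inconclusive = duplicate wells that disagreed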;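 note: run without ouabain in cells lacking the KCC2 cotransporter; slope of fluorescence scaled to its starting value between 10 and 20 s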
The depositor's hits bear a star; i = inactive; u = inconclusive; x = not tested or not shown.

SMILES | SKKanGAS inh | Cl transport mod | Rad51 HR inh | Insulin prom up | WT yeast gro inh | Autophagy mod | KCC2 sec1 | KCC2 bumet counter | KCC2 secondary2 | HEK293 Tl flux | KCC2 retest ouab | HEK293 Tl flux2
O=C(Nc1ccc(Cl)cn1)c1ccc(COc2ccccc2Br)o1 | 19 | -1.4 | 1 | -0.54 | 43 | i | x | x | x | x | x | x
c1ccc(CCc2nn3c(Cc4ccccc4)nnc3s2)cc1 | -5 | -2.7* | -11 | 0.89 | -18 | i | 0.0073 | 0.0062 | 0.032 | 0.0065 | 0.018* | 0.011
Cc1ccc(N=Nc2ccc(O)c3ncccc23)cc1C | 88* | 8.2* | -3 | -4.4 | -1 | i | 0.0078 | 0.0077* | 0.032 | 0.014* | 0.023 | u
CCOC(=O)c1c(NC(=O)C2COc3ccccc3O2)sc2c1CCN(Cc1ccccc1)C2 (centres undefined) | 9 | -0.73 | -6 | -1.4 | 21 | i | x | x | x | x | x | x
C=CCNc1oc(Cc2cccc3ccccc23)nc1C#N | -3 | -4.6* | -7 | -0.04 | 4 | i | 0.006 | 0.0048 | 0.023* | 0.0069 | u | 0.0096
CC(C)Cc1[nH]c(=O)c(C#N)c2c1CCCC2 | 0 | -0.5 | 1 | -0.17 | 18 | i | 0.016 | 0.0045 | 0.027 | u | 0.017 | 0.01
COC(=O)c1sccc1N/N=C/c1cccc(OC)c1O | 3 | 1.3 | 3 | -0.02 | 17 | i | x | x | x | x | x | x
COC(=O)Cc1[nH]n(-c2nc3ccccc3s2)c(=O)c1C(C)=Nc1ccc(Cl)cc1 | 24 | 7.4* | x | 0 | x | x | 0.0087 | 0.014* | 0.03 | 0.013* | u | u
CCN1CCCC1CNC(=O)c1cc(COc2ccc(C)c(C)c2)on1 (centres undefined) | 4 | x | x | x | x | x | x | x | x | x | x | x
Cc1ccc2nc(CSc3nc(C)cc(C)c3C#N)[nH]c2c1 | -8 | 5.9* | -8 | -0.15 | 45 | i | 0.017 | 0.0035 | 0.025* | 0.0061* | 0.014 | 0.0094
CC(=O)N1N=C2c3ccccc3CCC2C1c1ccc(F)cc1 (centres undefined) | 41 | -3.6* | 14 | 0.04 | x | x | 0.0075 | 0.0053 | 0.034 | u | 0.016* | 0.01
CCOc1ccc(NC(=S)Nc2ccc(OCc3ccccc3)cc2)cc1 | 3 | -0.38 | -2 | 0.1 | -1 | i | x | x | x | x | x | x
c1ccc(-c2cc3c(ccc4nonc43)nn2)cc1 | -5 | 0.14 | -7 | 1 | -6 | i | x | x | x | x | x | x
O=C(NC(=S)NCc1cccnc1)c1cc2ccccc2o1 | -19 | 42* | 1 | -0.31 | 7 | i | 0.03* | 0.088* | 0.049* | 0.049* | 0.053* | 0.048*
COc1ccc(C(C)(C)C)cc1NC(=O)c1cccc(S(=O)(=O)N2CCN(C(C)=O)CC2)c1 | 9 | x | x | x | x | x | x | x | x | x | x | x
COc1ccc([C@@H]2C[C@H](c3ccccc3)Oc3cc(C)cc(C)c32)cc1 | 5 | 0.39 | -1 | -0.19 | x | x | x | x | x | x | x | x
C=CCn1c(O)c(N=NC(=S)Nc2ccccc2C)c2cc(S(=O)(=O)N3CCOCC3)ccc21 | -2 | 14* | x | -2.1 | 4 | i | 0.013* | 0.072* | 0.036 | 0.02* | 0.029 | 0.015*
O=C(CC1C(=O)NCCN1C1CCCC1)NCc1cccc(OC(F)(F)F)c1 (centres undefined) | -5 | x | x | x | x | x | x | x | x | x | x | x
COc1ccccc1NC(=O)c1cccc2c(Br)cccc12 | 0 | x | x | x | x | x | x | x | x | x | x | x
COc1ccc(/C=C2\CC/C(=C\c3ccc(OC)c(OC)c3)C2=O)cc1OC | 6 | 0.17 | 18 | 0.08 | 24 | i | x | x | x | x | x | x
O=C(CSc1ccccc1C(=O)NCc1ccccc1)NC12CC3CC(CC(C3)C1)C2 | 0 | -3.6* | 9 | -0.62 | 30 | i | u | u | 0.022* | 0.0072 | u | 0.011
Cc1c(-c2n[nH]c(=S)n2-c2ccc(Br)cc2)nnn1-c1ccc(Cl)cc1 | -2 | 5.4* | 22 | 0.11 | 39 | i | 0.012 | 0.024* | 0.033 | 0.01* | 0.029 | u
COc1cc(Cl)c(C)cc1NC(=O)CN(C)Cc1cccc(OC)c1OC | 2 | -3.6* | -10 | 3.4* | 59* | i | 0.0078 | 0.0042 | 0.028 | 0.0061* | 0.018 | u
COc1ccc(N2CCN(C(CNC(=O)C(C)C)c3ccc4c(c3)OCO4)CC2)cc1 (centres undefined) | -5 | x | x | x | x | x | x | x | x | x | x | x
C/C(=N\NC(=O)c1ccncc1)c1cc2ccccc2o1 | 1 | 11* | 4 | 0.79 | -7 | i | u | 0.024* | 0.034 | 0.028* | 0.032* | u
SMILES | SKKanGAS inh | Cl transport mod | Rad51 HR inh | Insulin prom up | WT yeast gro inh | Autophagy mod | KCC2 sec1 | KCC2 bumet counter | KCC2 secondary2 | HEK293 Tl flux | KCC2 retest ouab | HEK293 Tl flux2
CN1C(=O)c2ccc(NC(=S)NC(=O)C(C)(C)C)cc2C1=O | -5 | 0.0079 | -10 | 0.15 | -3 | i | x | x | x | x | x | x
CS(=O)(=O)N1CCN(c2ccccc2NC(=O)c2ccco2)CC1 | 0 | -1.9 | 0 | 1.4 | 16 | i | x | x | x | x | x | x
COc1ccc(C(NC(C)=O)c2ccc3cccnc3c2O)c(OC)c1 (centres undefined) | 12 | x | -2 | -5.4 | 1 | x | x | x | x | x | x | x
CN(Cc1ccccc1)c1nc2nonc2nc1N1CCCC(CN2CCCC2=O)C1 (centres undefined) | 7 | -5.4* | x | 0.47 | x | x | 0.016 | 0.0045 | 0.019* | 0.0071 | 0.013 | 0.0096
COc1ccc(-c2nnc(SCc3ncc(-c4ccccc4)o3)o2)cc1 | -17 | -3* | -6 | 0.64 | 7 | i | 0.0068 | 0.0047 | u | 0.0066 | 0.018 | 0.01
O=C(Nc1nc2ccc(S(=O)(=O)N3CCCCC3)cc2s1)c1ccncc1 | 12 | -6.2* | -6 | 1.8 | -3 | i | 0.0068 | 0.0048 | 0.032 | 0.0071 | 0.02 | 0.0098
CCn1c2ccc(C)cc2c2nnc(NN)nc21 | 19 | -6.9* | 3 | -0.13 | 2 | i | 0.01 | u | 0.034 | 0.0075 | 0.023 | 0.011
C/C(=N\N=C1\NC(=O)CC(C(=O)O)S1)c1cccs1 (centres undefined) | -14 | 0.015 | 13 | x | 6 | i | x | x | x | x | x | x
